Data from ChEMBL document CHEMBL4038284, “Synthesis of novel quinoline-based 4,5-dihydro-1H-pyrazoles as potential anticancer, antifungal, antibacterial and antiprotozoal agents” (Eur J Med Chem, 2017).
≈ marks a conversion by molar mass, not a printed value. Calls of active or inactive are those of the source. No cut-off for these calls is given here.

Columns and labels:
[1] = system: K562; assay: Growth inhibition of human K562 cells at 10 uM incubated for 48 hrs by sulforhodamine B assay; assay type: functional, cell-based
In short: (§1)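 NCI 60-line panel, single 10 μM dose. Cells were grown in RPMI-1640 with 5% FBS and 2 mM L-glutamine and pre-incubated 24 h before compound addition (DMSO stock). Exposure was 48 h at 37 °C, 5% CO2. Cells were fixed with cold TCA (10% final), stained with 0.4% SRB, bound dye dissolved in 10 mM Tris base, A515 read. Growth was taken relative to time-zero and untreated control plates.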

[2] = system: RPMI-8226; assay: Growth inhibition of human RPMI8226 cells at 10 uM incubated for 48 hrs by sulforhodamine B assay; assay type: functional, cell-based; in short: as §1
[3] = system: HOP-62; assay: Growth inhibition of human HOP62 cells at 10 uM incubated for 48 hrs by sulforhodamine B assay; assay type: functional, cell-based
In short: (§2)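 NCI 60-cell-line screen at a single 10 µM dose. Cells in RPMI-1640 with 5% FBS and 2 mM L-glutamine, pre-incubated 24 h, then treated for 48 h at 37 °C. TCA fixation, sulforhodamine B staining, absorbance at 515 nm. Percentage growth calculated against time-zero and untreated controls.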

[4] = system: HOP-92; assay: Growth inhibition of human HOP92 cells at 10 uM incubated for 48 hrs by sulforhodamine B assay; assay type: functional, cell-based; in short: as §1
[5] = system: HCC 2998; assay: Growth inhibition of human HCC2998 cells at 10 uM incubated for 48 hrs by sulforhodamine B assay; assay type: functional, cell-based; in short: as §2
[6] = system: HCT-116; assay: Growth inhibition of human HCT116 cells at 10 uM incubated for 48 hrs by sulforhodamine B assay; assay type: functional, cell-based; in short: as §2
[7] = system: HT-29; assay: Growth inhibition of human HT-29 cells at 10 uM incubated for 48 hrs by sulforhodamine B assay; assay type: functional, cell-based; in short: as §1
[8] = system: SF-295; assay: Growth inhibition of human SF295 cells at 10 uM incubated for 48 hrs by sulforhodamine B assay; assay type: functional, cell-based; in short: as §1
[9] = system: SNB-19; assay: Growth inhibition of human SNB19 cells at 10 uM incubated for 48 hrs by sulforhodamine B assay; assay type: functional, cell-based
In short: (§3)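 NCI-60 single-dose screen at 10 µM for 48 h. Cells were grown in RPMI-1640 with 5% FBS and 2 mM L-glutamine and preincubated 24 h before compound. Time-zero plates were TCA-fixed at compound addition. After exposure, cells were TCA-fixed, stained with SRB and read at 515 nm. Percentage growth was calculated against time-zero and untreated-control absorbances.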

[10] = system: MDA-MB-435; assay: Growth inhibition of human MDA-MB-435 cells at 10 uM incubated for 48 hrs by sulforhodamine B assay; assay type: functional, cell-based; in short: as §1
[11] = system: SK-MEL-5; assay: Growth inhibition of human SK-MEL-5 cells at 10 uM incubated for 48 hrs by sulforhodamine B assay; assay type: functional, cell-based; in short: as §3
[12] = system: UACC-62; assay: Growth inhibition of human UACC62 cells at 10 uM incubated for 48 hrs by sulforhodamine B assay; assay type: functional, cell-based; in short: as §3
[13] = system: OVCAR-3; assay: Growth inhibition of human OVCAR3 cells at 10 uM incubated for 48 hrs by sulforhodamine B assay; assay type: functional, cell-based; in short: as §1
[14] = system: OVCAR-4; assay: Growth inhibition of human OVCAR4 cells at 10 uM incubated for 48 hrs by sulforhodamine B assay; assay type: functional, cell-based; in short: as §1
[15] = system: OVCAR-8; assay: Growth inhibition of human OVCAR8 cells at 10 uM incubated for 48 hrs by sulforhodamine B assay; assay type: functional, cell-based; in short: as §1
[16] = system: SK-OV-3; assay: Growth inhibition of human SKOV3 cells at 10 uM incubated for 48 hrs by sulforhodamine B assay; assay type: functional, cell-based; in short: as §3
[17] = system: RXF 393; assay: Growth inhibition of human RXF393 cells at 10 uM incubated for 48 hrs by sulforhodamine B assay; assay type: functional, cell-based; in short: as §1
[18] = system: UO-31; assay: Growth inhibition of human UO31 cells at 10 uM incubated for 48 hrs by sulforhodamine B assay; assay type: functional, cell-based; in short: as §3
[19] = system: PC-3; assay: Growth inhibition of human PC3 cells at 10 uM incubated for 48 hrs by sulforhodamine B assay; assay type: functional, cell-based; in short: as §1
[20] = system: MDA-MB-231; assay: Growth inhibition of human MDA-MB-231 cells at 10 uM incubated for 48 hrs by sulforhodamine B assay; assay type: functional, cell-based; in short: as §1
[21] = system: T47D; assay: Growth inhibition of human T47D cells at 10 uM incubated for 48 hrs by sulforhodamine B assay; assay type: functional, cell-based; in short: as §3
[22] = system: MDA-MB-468; assay: Growth inhibition of human MDA-MB-468 cells at 10 uM incubated for 48 hrs by sulforhodamine B assay; assay type: functional, cell-based; in short: as §1
[23] = system: Candida albicans; assay: Antifungal activity against Candida albicans ATCC 10231 incubated for 48 hrs under dark condition by broth microdilution method; assay type: functional; details: ATCC 10231, 48 h
In short: (§4)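 CLSI M27-A3 broth microdilution in RPMI-1640, DMSO ≤1%, compounds at 250-0.98 µg/mL final. Inoculum 1-5 × 10^3 CFU/mL. Incubated 48 h at 30 °C in a moist dark chamber, read at OD405. MIC80 and MIC50 taken from % inhibition dose-response curves (mean ± SEM, triplicate). Amphotericin B was the positive control.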

[24] = system: Cryptococcus neoformans; assay: Antifungal activity against Cryptococcus neoformans ATCC 32264 incubated for 48 hrs under dark condition by broth microdilution method; assay type: functional; details: ATCC 32264, 48 h; in short: as §4
[25] = system: Candida albicans; assay: Growth inhibition of Candida albicans ATCC 10231 at 250 ug/ml incubated for 48 hrs under dark condition by broth microdilution method relative to control; assay type: functional; details: ATCC 10231, 48 h, read-out: GI
In short: (§5)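 CLSI M27-A3 broth microdilution in RPMI-1640, DMSO ≤1%. Inoculum 1-5 × 10^3 CFU/mL. Incubated 48 h at 30 °C, dark. % inhibition = 100 − (OD405 test − sterility control)/(OD405 growth control − sterility control), with growth and sterility control wells. Triplicate.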

[26] = system: Candida albicans; assay: Growth inhibition of Candida albicans ATCC 10231 at 15.62 ug/ml incubated for 48 hrs under dark condition by broth microdilution method relative to control; assay type: functional; details: ATCC 10231, 48 h, read-out: GI; in short: as §5
[27] = system: Candida albicans; assay: Growth inhibition of Candida albicans ATCC 10231 at 7.8 ug/ml incubated for 48 hrs under dark condition by broth microdilution method relative to control; assay type: functional; details: ATCC 10231, 48 h, read-out: GI; in short: as §5
[28] = system: Cryptococcus neoformans; assay: Growth inhibition of Cryptococcus neoformans ATCC 32264 at 31.25 ug/ml incubated for 48 hrs under dark condition by broth microdilution method relative to control; assay type: functional; details: ATCC 32264, 48 h, read-out: GI; in short: as §5
[29] = system: Cryptococcus neoformans; assay: Growth inhibition of Cryptococcus neoformans ATCC 32264 at 15.62 ug/ml incubated for 48 hrs under dark condition by broth microdilution method relative to control; assay type: functional; details: ATCC 32264, 48 h, read-out: GI; in short: as §5
[30] = system: Cryptococcus neoformans; assay: Growth inhibition of Cryptococcus neoformans ATCC 32264 at 3.4 ug/ml incubated for 48 hrs under dark condition by broth microdilution method relative to control; assay type: functional; details: ATCC 32264, 48 h, read-out: GI
[31] = system: Staphylococcus aureus; assay: Antibacterial activity against methicillin-sensitive Staphylococcus aureus ATCC 25923 after 24 hrs by resazurin dye based microdilution assay; assay type: functional; details: ATCC 25923, 24 h
In short: (§6)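 MIC taken as the lowest concentration giving visible inhibition and/or by resazurin (1 mg/mL). Gentamicin was the control. Run in duplicate, repeated at least three times.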

[32] = system: Escherichia coli; assay: Antibacterial activity against Escherichia coli ATCC 25922 after 24 hrs by resazurin dye based microdilution assay; assay type: functional; details: ATCC 25922, 24 h; in short: as §6

SMILES | growth inhibition (GI) [1] | growth inhibition (GI) [2] | growth inhibition (GI) [3] | growth inhibition (GI) [4] | growth inhibition (GI) [5] | growth inhibition (GI) [6] | growth inhibition (GI) [7] | growth inhibition (GI) [8] | growth inhibition (GI) [9] | growth inhibition (GI) [10] | growth inhibition (GI) [11] | growth inhibition (GI) [12] | growth inhibition (GI) [13] | growth inhibition (GI) [14] | growth inhibition (GI) [15] | growth inhibition (GI) [16] | growth inhibition (GI) [17] | growth inhibition (GI) [18] | growth inhibition (GI) [19] | growth inhibition (GI) [20] | other results
COc1cc(C2=NN(c3ccc(Cl)cc3)C(c3cccc(Nc4ccnc5cc(Cl)ccc45)c3)C2)cc(OC)c1OC (stereo not drawn) | inactive | inactive | inactive | inactive | inactive | inactive | inactive | inactive | inactive | inactive | inactive | inactive | inactive | inactive | inactive | inactive | inactive | inactive | inactive | inactive | growth inhibition (GI) [21]: inactive; growth inhibition (GI) [22]: inactive; MIC50 [23]: ≥ 250 mg/L; MIC80 [23]: ≥ 250 mg/L; MIC50 [24]: ≥ 250 mg/L; MIC80 [24]: ≥ 250 mg/L; inhibition of growth at 250 µg/mL [25]: 26.5%; inhibition of growth at 15.62 µg/mL [26]: 8.02%; inhibition of growth at 7.8 µg/mL [27]: 4.21%; inhibition of growth at 31.25 µg/mL [28]: 12.5%; inhibition of growth at 15.62 µg/mL [29]: 12.2%; inhibition of growth at 3.4 µg/mL [30]: 8.08%; MIC [31]: > 1000 mg/L; MIC [32]: > 1000 mg/L
COc1ccc(C(=O)/C=C/c2cccc(Nc3ccnc4cc(Cl)ccc34)c2)cc1 | Active | Active | Active | Active | Active | Active | Active | Active | Active | Active | Active | Active | Active | Active | Active | Active | Active | Active | Active | Active | growth inhibition (GI) [21]: Active; growth inhibition (GI) [22]: Active; MIC50 [23]: 250 mg/L (≈ 603 µM); MIC80 [23]: ≥ 250 mg/L; MIC50 [24]: ≥ 250 mg/L; MIC80 [24]: ≥ 250 mg/L; inhibition of growth at 250 µg/mL [25]: 59.6%; inhibition of growth at 15.62 µg/mL [26]: 26.8%; inhibition of growth at 7.8 µg/mL [27]: 12.5%; inhibition of growth at 31.25 µg/mL [28]: 7.31%; inhibition of growth at 15.62 µg/mL [29]: 5.01%; inhibition of growth at 3.4 µg/mL [30]: 0%; MIC [31]: > 1000 mg/L; MIC [32]: > 1000 mg/L
